From ChEMBL document CHEMBL3525921, “Metabolic pathways of inhaled glucocorticoids by the CYP3A enzymes” (Drug Metab Dispos, 2013)
One block for each compound: values may come before it.

Columns and labels:
Assay type in all cases: ADME
Cytochrome P450 3A4 [1] = target: T1, Cytochrome P450 3A4 (Homo sapiens, UniProt P08684); experiment: Drug level of the compound assessed as recombinant CYP3A4 (unknown origin)-mediated metabolite formation treated with budesonide by MS/MS analysis; details: recombinant enzyme
Summary of the method: (§1)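 Metabolite profiling used 50 pmol recombinant P450 (with reductase and cytochrome b5) and 100 μM substrate in 30 mM potassium phosphate (pH 7.4). Reactions were started with 1.3 mM NADPH at 37°C, with no-NADPH negative controls. They were stopped with cold acetonitrile, deproteinized by centrifugation, and metabolites were extracted on C-18 cartridges for MS analysis.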

Cytochrome P450 3A7 = Cytochrome P450 3A7 (Homo sapiens, UniProt P24462); experiment: Drug level of the compound assessed as recombinant CYP3A7 (unknown origin)-mediated metabolite formation treated with budesonide by MS/MS analysis; details: recombinant enzyme; summary of the method: as §1
Cytochrome P450 3A5 = Cytochrome P450 3A5 (Homo sapiens, UniProt P20815); experiment: Drug level of the compound assessed as recombinant CYP3A5 (unknown origin)-mediated metabolite formation treated with budesonide by MS/MS analysis; details: recombinant enzyme; summary of the method: as §1
Cytochrome P450 3A4 [2] = target: T1, Cytochrome P450 3A4; experiment: Drug level of the compound assessed as recombinant CYP3A4 (unknown origin)-mediated metabolite formation treated with triamcinolone acetonide by MS/MS analysis; details: recombinant enzyme; summary of the method: as §1
Cytochrome P450 3A4 [3] = target: T1, Cytochrome P450 3A4; experiment: Drug metabolism assessed as recombinant CYP3A4 (unknown origin)-mediated 6beta-hydroxy, 21-carboxy triamcinolone acetonide metabolite retention time by MS/MS analysis; details: recombinant enzyme; summary of the method: as §1
Cytochrome P450 3A4 [4] = target: T1, Cytochrome P450 3A4; experiment: Drug level of the compound assessed as recombinant CYP3A4 (unknown origin)-mediated metabolite formation treated with flunisolide by MS/MS analysis; details: recombinant enzyme; summary of the method: as §1
Cytochrome P450 3A4 [5] = target: T1, Cytochrome P450 3A4; experiment: Drug metabolism assessed as recombinant CYP3A4 (unknown origin)-mediated delta6-flunisolide metabolite retention time by MS/MS analysis; details: recombinant enzyme; summary of the method: as §1
Cytochrome P450 3A4 [6] = target: T1, Cytochrome P450 3A4; experiment: Drug metabolism assessed as recombinant CYP3A4 (unknown origin)-mediated 21-carboxy flunisolide metabolite retention time by MS/MS analysis; details: recombinant enzyme; summary of the method: as §1
Cytochrome P450 3A4 [7] = target: T1, Cytochrome P450 3A4; experiment: Drug metabolism assessed as recombinant CYP3A4 (unknown origin)-mediated 21-carboxy triamcinolone acetonide metabolite retention time by MS/MS analysis; details: recombinant enzyme; summary of the method: as §1
Cytochrome P450 3A4 [8] = target: T1, Cytochrome P450 3A4; experiment: Drug metabolism assessed as recombinant CYP3A4 (unknown origin)-mediated 21-nortriamcincolone acetonide metabolite retention time by MS/MS analysis; details: recombinant enzyme; summary of the method: as §1
Cytochrome P450 3A4 [9] = target: T1, Cytochrome P450 3A4; experiment: Drug metabolism assessed as recombinant CYP3A4 (unknown origin)-mediated delta6-triamcinolone acetonide metabolite retention time by MS/MS analysis; details: recombinant enzyme; summary of the method: as §1
Cytochrome P450 3A4 [10] = target: T1, Cytochrome P450 3A4; experiment: Drug metabolism assessed as recombinant CYP3A4 (unknown origin)-mediated 17beta-carboxy fluticasone propionate metabolite retention time by MS/MS analysis; details: recombinant enzyme; summary of the method: as §1
Cytochrome P450 3A4 [11] = target: T1, Cytochrome P450 3A4; experiment: Drug level of the compound assessed as recombinant CYP3A4 (unknown origin)-mediated metabolite formation treated with fluticasone propionate by MS/MS analysis; details: recombinant enzyme; summary of the method: as §1
Cytochrome P450 3A4 [12] = target: T1, Cytochrome P450 3A4; experiment: Drug metabolism assessed as recombinant CYP3A4 (unknown origin)-mediated 6beta-hydroxy triamcinolone acetonide metabolite retention time by MS/MS analysis; details: recombinant enzyme; summary of the method: as §1
Cytochrome P450 3A4 [13] = target: T1, Cytochrome P450 3A4; experiment: Drug metabolism assessed as recombinant CYP3A4 (unknown origin)-mediated 23-hydroxy budesonide metabolite formation by MS/MS analysis; details: recombinant enzyme; summary of the method: as §1
CYP3A7 = CYP3A7 (Homo sapiens, UniProt P24462); experiment: Activity at recombinant CYP3A7 (unknown origin) assessed as half life at 1 uM by LC-MS analysis
Summary of the method: (§2)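 Recombinant P450 co-expressing P450 reductase and cytochrome b5, 10 pmol, with 1 μM substrate in 30 mM potassium phosphate (pH 7.4). Started with 1.3 mM NADPH at 37°C; no-NADPH negative controls. Samples at 0–20 min were quenched in cold acetonitrile with prednisolone internal standard and run by LC/MS, in triplicate. Parent/IS ratio vs time fitted to one-phase exponential decay; t1/2 = 0.69/kobs.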

Cytochrome P450 3A4 [14] = target: T1, Cytochrome P450 3A4; experiment: Drug metabolism assessed as recombinant CYP3A4 (unknown origin)-mediated 16alpha-hydroxy prednisolone metabolite formation by MS/MS analysis in presence of esterase inhibitor; details: recombinant enzyme
CYP3A4 = CYP3A4 (Homo sapiens, UniProt P08684); experiment: Activity at recombinant CYP3A4 (unknown origin) assessed as half life at 1 uM by LC-MS analysis; summary of the method: as §2
Cytochrome P450 3A4 [15] = target: T1, Cytochrome P450 3A4; experiment: Drug metabolism assessed as recombinant CYP3A4 (unknown origin)-mediated 6beta-hydroxy budesonide metabolite formation by MS/MS analysis; details: recombinant enzyme; summary of the method: as §1
Cytochrome P450 3A4 [16] = target: T1, Cytochrome P450 3A4; experiment: Drug metabolism assessed as recombinant CYP3A4 (unknown origin)-mediated 16alpha-hydroxy prednisolone metabolite formation by MS/MS analysis; details: recombinant enzyme
Cytochrome P450 3A4 [17] = target: T1, Cytochrome P450 3A4; experiment: Drug metabolism assessed as recombinant CYP3A4 (unknown origin)-mediated delta6-budesonide metabolite formation by MS/MS analysis; details: recombinant enzyme; summary of the method: as §1
CYP3A5 = CYP3A5 (Homo sapiens, UniProt P20815); experiment: Activity at recombinant CYP3A5 (unknown origin) assessed as half life at 1 uM by LC-MS analysis; summary of the method: as §2
Cytochrome P450 3A4 [18] = target: T1, Cytochrome P450 3A4; experiment: Drug metabolism assessed as recombinant CYP3A4 (unknown origin)-mediated keto-flunisolide metabolite retention time by MS/MS analysis; details: recombinant enzyme; summary of the method: as §1

Chain of CYP3A7 (P24462 whole entry): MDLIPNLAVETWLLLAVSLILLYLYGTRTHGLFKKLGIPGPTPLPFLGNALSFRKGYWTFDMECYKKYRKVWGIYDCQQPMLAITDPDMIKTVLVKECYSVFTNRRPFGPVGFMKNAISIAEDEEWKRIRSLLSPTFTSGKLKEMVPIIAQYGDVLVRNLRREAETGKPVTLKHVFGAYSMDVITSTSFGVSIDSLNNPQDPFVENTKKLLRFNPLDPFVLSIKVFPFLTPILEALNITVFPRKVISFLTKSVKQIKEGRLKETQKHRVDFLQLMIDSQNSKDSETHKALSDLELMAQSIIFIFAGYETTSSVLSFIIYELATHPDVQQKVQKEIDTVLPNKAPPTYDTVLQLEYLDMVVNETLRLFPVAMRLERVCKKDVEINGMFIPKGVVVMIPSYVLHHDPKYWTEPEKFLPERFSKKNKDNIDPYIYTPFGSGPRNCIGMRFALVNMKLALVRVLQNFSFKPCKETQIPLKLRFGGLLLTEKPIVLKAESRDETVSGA
Chain of Cytochrome P450 3A7 (P24462 whole entry): as above
Chain of CYP3A4 (P08684 whole entry): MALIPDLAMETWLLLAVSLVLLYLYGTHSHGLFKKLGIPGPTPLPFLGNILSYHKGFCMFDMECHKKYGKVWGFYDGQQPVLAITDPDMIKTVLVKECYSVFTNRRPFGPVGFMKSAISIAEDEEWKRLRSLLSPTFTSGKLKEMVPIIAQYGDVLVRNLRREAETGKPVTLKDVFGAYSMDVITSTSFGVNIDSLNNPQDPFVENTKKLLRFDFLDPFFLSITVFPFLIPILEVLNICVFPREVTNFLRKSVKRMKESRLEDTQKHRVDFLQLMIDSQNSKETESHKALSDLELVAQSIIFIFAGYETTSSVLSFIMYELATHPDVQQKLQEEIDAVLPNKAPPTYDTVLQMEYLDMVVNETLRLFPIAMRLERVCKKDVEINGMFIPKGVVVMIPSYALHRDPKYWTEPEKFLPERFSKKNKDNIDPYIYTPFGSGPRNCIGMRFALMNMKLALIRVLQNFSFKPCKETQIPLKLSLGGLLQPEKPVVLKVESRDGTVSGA
T1 sequence (P08684 whole entry): as above
Chain of CYP3A5 (P20815 whole entry): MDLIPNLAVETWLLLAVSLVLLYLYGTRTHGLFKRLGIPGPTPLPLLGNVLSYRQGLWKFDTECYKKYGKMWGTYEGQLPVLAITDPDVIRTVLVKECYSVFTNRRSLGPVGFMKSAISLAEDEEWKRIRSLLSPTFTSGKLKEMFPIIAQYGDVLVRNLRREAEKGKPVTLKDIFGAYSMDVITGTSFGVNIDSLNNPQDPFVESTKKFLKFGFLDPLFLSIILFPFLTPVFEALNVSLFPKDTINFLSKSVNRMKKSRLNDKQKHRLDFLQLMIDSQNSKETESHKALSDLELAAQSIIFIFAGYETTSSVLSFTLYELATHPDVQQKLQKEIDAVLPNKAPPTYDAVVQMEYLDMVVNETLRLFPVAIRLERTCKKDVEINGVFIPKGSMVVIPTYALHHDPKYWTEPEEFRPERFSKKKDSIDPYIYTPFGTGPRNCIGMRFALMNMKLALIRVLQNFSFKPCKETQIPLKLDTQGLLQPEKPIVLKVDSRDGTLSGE
Chain of Cytochrome P450 3A5 (P20815 whole entry): as above

- Drug metabolism (Cytochrome P450 3A4 [1]): metabolite_detected
- Drug metabolism (Cytochrome P450 3A7): metabolite_detected
- Drug metabolism (Cytochrome P450 3A5): metabolite_detected
SMILES: CCC(O)C1O[C@@H]2C[C@H]3[C@@H]4CCC5=CC(=O)C=C[C@]5(C)[C@H]4[C@@H](O)C[C@]3(C)[C@]2(C(=O)CO)O1 (stereo not given in full)

- Drug metabolism (Cytochrome P450 3A4 [4]): metabolite_detected
- Retention_time (Cytochrome P450 3A4 [5]): 20.6 min
SMILES: CC1(C)O[C@@H]2C[C@H]3[C@@H]4C=C(F)C5=CC(=O)C=C[C@]5(C)[C@H]4[C@@H](O)C[C@]3(C)[C@]2(C(=O)CO)O1

- Drug metabolism (Cytochrome P450 3A4 [4]): metabolite_detected
SMILES: CC1(C)O[C@@H]2C[C@H]3[C@@H]4CC(=O)C5=CC(=O)C=C[C@]5(C)[C@H]4[C@@H](O)C[C@]3(C)[C@]2(C(=O)CO)O1

- Retention_time (Cytochrome P450 3A4 [6]): 23.1 min
- Drug metabolism (Cytochrome P450 3A4 [4]): metabolite_detected
SMILES: CC1(C)O[C@@H]2C[C@H]3[C@@H]4C[C@H](F)C5=CC(=O)C=C[C@]5(C)[C@H]4[C@@H](O)C[C@]3(C)[C@]2(C(=O)C(=O)O)O1

- Drug metabolism (Cytochrome P450 3A4 [1]): metabolite_detected
- Drug metabolism (Cytochrome P450 3A7): metabolite_detected
- Drug metabolism (Cytochrome P450 3A5): metabolite_detected
SMILES: CCCC1O[C@@H]2C[C@H]3[C@@H]4C=CC5=CC(=O)C=C[C@]5(C)[C@H]4[C@@H](O)C[C@]3(C)[C@]2(C(=O)CO)O1 (stereo not given in full)

- Drug metabolism (Cytochrome P450 3A4 [1]): metabolite_detected
- Drug metabolism (Cytochrome P450 3A7): metabolite_detected
- Drug metabolism (Cytochrome P450 3A5): metabolite_detected
SMILES: CCCC1O[C@@H]2C[C@H]3[C@@H]4C[C@@H](O)C5=CC(=O)C=C[C@]5(C)[C@H]4[C@@H](O)C[C@]3(C)[C@]2(C(=O)CO)O1 (stereo not given in full)

- Drug metabolism (Cytochrome P450 3A4 [13]): metabolite_detected
- half-life at 1 µM (CYP3A7): 71 min
- Drug metabolism (Cytochrome P450 3A4 [14]): metabolite_not_detected
- half-life at 1 µM (CYP3A4): 11 min
- Drug metabolism (Cytochrome P450 3A4 [15]): metabolite_detected
- Drug metabolism (Cytochrome P450 3A4 [16]): metabolite_detected
- Drug metabolism (Cytochrome P450 3A4 [17]): metabolite_detected
- half-life at 1 µM (CYP3A5): 40 min
SMILES: CCCC1O[C@@H]2C[C@H]3[C@@H]4CCC5=CC(=O)C=C[C@]5(C)[C@H]4[C@@H](O)C[C@]3(C)[C@]2(C(=O)CO)O1 (stereo not given in full) [BUDESONIDE]

- Retention_time (Cytochrome P450 3A4 [18]): 15.8 min
- half-life at 1 µM (CYP3A4): 16 min
SMILES: CC1(C)O[C@@H]2C[C@H]3[C@@H]4C[C@H](F)C5=CC(=O)C=C[C@]5(C)[C@H]4[C@@H](O)C[C@]3(C)[C@]2(C(=O)CO)O1 [FLUNISOLIDE]

- half-life at 1 µM (CYP3A7): 213 min
- half-life at 1 µM (CYP3A4): 12 min
- half-life at 1 µM (CYP3A5): 130 min
SMILES: CC1(C)O[C@@H]2C[C@H]3[C@@H]4CCC5=CC(=O)C=C[C@]5(C)[C@@]4(F)[C@@H](O)C[C@]3(C)[C@]2(C(=O)CO)O1 [TRIAMCINOLONE ACETONIDE]

Further lines, the compound ahead of its results:

SMILES: CC1(C)O[C@@H]2C[C@H]3[C@@H]4C[C@@H](O)C5=CC(=O)C=C[C@]5(C)[C@@]4(F)[C@@H](O)C[C@]3(C)[C@]2(C(=O)C(=O)O)O1
- Drug metabolism (Cytochrome P450 3A4 [2]): metabolite_detected
- Retention_time (Cytochrome P450 3A4 [3]): 16.4 min

SMILES: CC1(C)O[C@@H]2C[C@H]3[C@@H]4CCC5=CC(=O)C=C[C@]5(C)[C@@]4(F)[C@@H](O)C[C@]3(C)[C@]2(C(=O)C(=O)O)O1
- Drug metabolism (Cytochrome P450 3A4 [2]): metabolite_detected
- Retention_time (Cytochrome P450 3A4 [7]): 23.7 min

SMILES: CC1(C)O[C@@H]2C[C@H]3[C@@H]4CCC5=CC(=O)C=C[C@]5(C)[C@@]4(F)[C@@H](O)C[C@]3(C)[C@]2(C(=O)O)O1
- Drug metabolism (Cytochrome P450 3A4 [2]): metabolite_detected
- Retention_time (Cytochrome P450 3A4 [8]): 18.9 min

SMILES: CC1(C)O[C@@H]2C[C@H]3[C@@H]4C=CC5=CC(=O)C=C[C@]5(C)[C@@]4(F)[C@@H](O)C[C@]3(C)[C@]2(C(=O)CO)O1
- Retention_time (Cytochrome P450 3A4 [9]): 19.1 min
- Drug metabolism (Cytochrome P450 3A4 [2]): metabolite_detected

SMILES: CCC(=O)O[C@]1(C(=O)O)[C@H](C)C[C@H]2[C@@H]3C[C@H](F)C4=CC(=O)C=C[C@]4(C)[C@@]3(F)[C@@H](O)C[C@@]21C
- Retention_time (Cytochrome P450 3A4 [10]): 19.7 min
- Drug metabolism (Cytochrome P450 3A4 [11]): metabolite_detected

SMILES: C[C@]12C=CC(=O)C=C1CC[C@@H]1[C@@H]2[C@@H](O)C[C@@]2(C)[C@H]1C[C@@H](O)[C@]2(O)C(=O)CO
- Drug metabolism (Cytochrome P450 3A4 [1]): metabolite_detected
- Drug metabolism (Cytochrome P450 3A7): metabolite_detected
- Drug metabolism (Cytochrome P450 3A5): metabolite_detected

SMILES: CC1(C)O[C@@H]2C[C@H]3[C@@H]4C[C@@H](O)C5=CC(=O)C=C[C@]5(C)[C@@]4(F)[C@@H](O)C[C@]3(C)[C@]2(C(=O)CO)O1
- Drug metabolism (Cytochrome P450 3A4 [2]): metabolite_detected
- Retention_time (Cytochrome P450 3A4 [12]): 14.9 min

SMILES: CCC(=O)O[C@]1(C(=O)SCF)[C@H](C)C[C@H]2[C@@H]3C[C@H](F)C4=CC(=O)C=C[C@]4(C)[C@@]3(F)[C@@H](O)C[C@@]21C [FLUTICASONE PROPIONATE]
- half-life at 1 µM (CYP3A7): 58 min
- half-life at 1 µM (CYP3A4): 0.86 min
- half-life at 1 µM (CYP3A5): 16 min
